# Reference: PubChem BioAssay AID504490 (NMMLSC, 2011)
# Hit rate of the full screen: of about 340,000 compounds, about 1,100 (0.32%) were called active. The list comes from a sample in which actives are over-represented; it also holds similar structures and randomly drawn compounds. Values without a mark were called inactive.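 Rule for the calls: active = inhibition above a set limit, near 3 SD of compounds lacking own fluorescence (cut at about 54% in these data); inactive = the rest.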
# Tested on: beta-arrestin 1 C-terminal peptide binding to AP2 beta2-adaptin appendage (human)
# Assay: inhibitors of beta-arrestin/AP2 binding, primary screen, biochemical, GPCR trafficking, flow cytometry (AID 504490);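 note: plate controls were DMSO wells for no effect and 5 µM unlabelled arrestin peptide for full effect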
# Conditions: FITC-arrestin peptide / GST-AP2 beads, at 10 µM, stronger effect = higher value, AP2 beta2 appendage carries R879A mutation
# Procedure, shortened: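 Material – AP2 appendage R879A on GSH beads · Buffer or medium – PBS with 0.05% Tween 20 and 0.1% BSA · Probe or stimulus – fluorescein-tagged arrestin peptide at 50 nM final · Incubation – compound with beads 12 min RT, then probe 1 h RT · Detection – high-throughput flow cytometry of beads, ex 488, em 535 nm · Evaluation – percent response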
row,Compound,inhibition
1,COCCNC(=O)c1snc2ccc(Cl)cc12,2.57%
2,CCOC(=O)N1CCN(C(=O)Cc2ccc(-n3c(=S)[nH]c4ccccc4c3=O)cc2)CC1,-0.7%
3,COc1cc2c(cc1OC)C(c1ccccc1Br)NC(=O)C2 (centres undefined),-7.73%
4,Cc1ccc(NC(=O)CN2C(=O)NC(C)(c3ccc(Cl)cc3)C2=O)c(Br)c1 (centres undefined),-0.27%
5,COc1cc2c(cc1NC(=O)COC(=O)/C=C/c1ccccc1)oc1ccccc12,105% (active)
6,Brc1cc(/C=N/n2cnnc2)oc1Br,1.91%
7,COc1cccc(-n2c(SCC(=O)NC3CCS(=O)(=O)C3)nc3ccccc3c2=O)c1 (centres undefined),-2.41%
8,CC12COC3(C(=O)Nc4ccc(Cl)cn4)CC1CCC32C (centres undefined),1.37%
9,COc1ccc(C2c3[nH]c4ccccc4c3C[C@H]3C(=O)N(CC(C)C)CC(=O)N23)c(OC)c1 (some centres undefined),-2.46%
10,O=C1NC(=O)C(CCc2ccccc2)(c2ccccc2)N1 (centres undefined),-9.95%
11,Cc1cccc(NC(=S)NC(=O)c2ccc(Br)o2)c1,61.8% (active)
12,COc1cccc(CN2CCNC(=O)C2CC(=O)N(C)CCc2ccccn2)c1 (centres undefined),-2.95%
13,CC(C)Nc1ncnc2c1nnn2Cc1ccccc1,-0.65%
14,Cn1c(N)c(C(=O)COC(=O)c2ccc3ccccc3c2)c(=O)n(C)c1=O,7.54%
15,COC(=O)c1cc(NC(=O)c2nn(C)c(=O)c3ccccc23)cc(C(=O)OC)c1,66.5% (active)
16,Cc1cccc(Nc2ccccc2C(=O)NCc2ccco2)c1C,99.8% (active)
17,O=C(NNc1cc(Cl)cc(Cl)c1)c1c(F)cccc1Cl,-11.9%
18,Cc1ccc(C(=O)CN2C(=O)NC3(CCOc4ccccc43)C2=O)s1 (centres undefined),-5.1%
19,Cc1ccc(C)c(N(CC(=O)NCc2ccco2)C(=O)CCC(=O)Nc2ccccn2)c1,-8.6%
20,COc1cccc(C2SCC(=O)N2c2cccc(C)c2)c1OC (centres undefined),3.87%
21,O=[N+]([O-])c1ccccc1N/N=C1\CCc2ccccc21,-6.42%
22,COc1ccc(-c2nnc(-c3ccc4ccccc4c3)o2)cc1,5.64%
23,COc1ccc(Br)cc1CN(C)CC(=O)Nc1cc(Cl)cc(Cl)c1,4.23%
24,O=C(CSc1nnc(-c2ccncc2)n1C1CCCCC1)Nc1ccccc1,0.57%
25,CCc1ccccc1N(CC(=O)NCC1CCCO1)C(=O)CCC(=O)Nc1nccs1 (centres undefined),-16.6%
26,COc1ccc(CCNc2ncnc3c2nnn3Cc2ccccc2)cc1,56% (active)
27,O=C(C1CCCO1)N1CCN(S(=O)(=O)c2ccc(Br)cc2)CC1 (centres undefined),54.4% (active)
28,S=c1ccc2ccccc2[nH]1,-7.56%
29,CC(=O)Nc1ccc(S(=O)(=O)N2CCN(C(=O)c3ccccc3F)CC2)cc1,-16.7%
